# Measurements as given in ChEMBL document CHEMBL1123106, “Synthesis and biological activity of modified peptide inhibitors of angiotensin-converting enzyme” (J Med Chem, 1985).
# Key:
# Rattus norvegicus [1] = test: % Decrease in mean arterial pressure in conscious renal hypertensive rats at a dose of 3 mg/Kg, administered perorally at MAP 190 mm Hg; N means no significant lowering of arterial pressure; assay type: functional, organism-based; settings: Artery
# Outline: (§1)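 Conscious two-kidney, one-clip Goldblatt renal hypertensive rats (N = 3) were dosed orally at 3 or 30 mg/kg. Predose mean arterial pressure was about 190 mmHg. The read-out is % decrease in mean arterial pressure. N marks no significant lowering of arterial pressure at that dose.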
# Rattus norvegicus [2] = test: % Decrease in mean arterial pressure in conscious renal hypertensive rats at a dose of 30 mg/Kg, administered perorally at MAP 190 mmHg; assay type: functional, Artery; outline: as §1
# Rattus norvegicus [3] = test: % decrease in mean arterial pressure in conscious renal hypertensive rats at a dose of 3 mg/Kg, administered perorally at MAP 190 mm Hg; assay type: functional, Artery; outline: as §1
# Rattus norvegicus [4] = test: % Decrease in mean arterial pressure in conscious renal hypertensive rats at a dose of 3 mg/Kg, administered perorally at MAP 190 mmHg; assay type: functional, Artery; outline: as §1
# Rattus norvegicus [5] = test: % decrease in mean arterial pressure in conscious renal hypertensive rats at a dose of 30 mg/Kg, administered perorally at MAP 190 mmHg; assay type: functional, Artery; outline: as §1
# Rattus norvegicus [6] = test: % decrease in mean arterial pressure in conscious renal hypertensive rats at a dose of 3 mg/Kg, administered perorally at MAP 190 mm Hg; N means no significant lowering of arterial pressure; assay type: functional, organism-based; settings: Artery; outline: as §1
# [7] = test system: Angiotensin-converting enzyme (Cavia porcellus); test: In vitro inhibitory activity against Angiotensin I converting enzyme from unpurified guinea pig serum; No significant activity
# Rattus norvegicus [8] = test: % decrease in mean arterial pressure in conscious renal hypertensive rats at a dose of 3 mg/Kg, administered perorally at MAP 190 mmHg; assay type: functional, Artery; outline: as §1
compound,measurement,setting,value
CCOC(=O)C(CCc1ccccc1)[S+]([O-])C(C)C(=O)N1C2CCCCC2C[C@H]1C(=O)O (stereo partly drawn),Decrease in mean arterial pressure,Rattus norvegicus [1],No significant activity
same,Decrease in mean arterial pressure,Rattus norvegicus [2],10%
C[C@H](CS)C(=O)N1CCC[C@H]1C(=O)O [CAPTOPRIL],Decrease in mean arterial pressure,Rattus norvegicus [3],49%
CCOC(=O)[C@H](CCc1ccccc1)N[C@@H](C)C(=O)N1C2CCCCC2C[C@H]1C(=O)O (stereo partly drawn),Decrease in mean arterial pressure,Rattus norvegicus [3],46%
CCOC(=O)[C@H](CCc1ccccc1)N[C@@H](C)C(=O)N1Cc2ccccc2C[C@H]1C(=O)O,Decrease in mean arterial pressure,Rattus norvegicus [4],54%
CC(OC(CCc1ccccc1)C(=O)O)C(=O)N1CCCC1C(=O)O (stereo not drawn),Decrease in mean arterial pressure,Rattus norvegicus [5],9%
same,Decrease in mean arterial pressure,Rattus norvegicus [6],No significant activity
CCOC(=O)[C@H](CCc1ccccc1)N[C@@H](C)C(=O)N1CCC[C@H]1C(=O)O,Decrease in mean arterial pressure,Rattus norvegicus [3],55%
CC(SC(CCc1ccccc1)C(=O)O)C(=O)NC1(C(=O)O)CCCC1 (stereo not drawn),IC50,[7],No significant activity
CCOC(=O)C(CCc1ccccc1)OC(C)C(=O)N1C(C(=O)O)CC2CCCCC21 (stereo not drawn),Decrease in mean arterial pressure,Rattus norvegicus [5],12%
same,Decrease in mean arterial pressure,Rattus norvegicus [6],No significant activity
CCOC(=O)C(CCc1ccccc1)S(=O)(=O)C(C)C(=O)N1CCC[C@H]1C(=O)O (stereo partly drawn),IC50,[7],No significant activity
CCOC(=O)C(CCc1ccccc1)OC(C)C(=O)N1Cc2ccccc2CC1C(=O)O (stereo not drawn),Decrease in mean arterial pressure,Rattus norvegicus [5],18%
same,Decrease in mean arterial pressure,Rattus norvegicus [8],8%
CCOC(=O)C(CCc1ccccc1)OC(C)C(=O)N1CCCC1C(=O)O (stereo not drawn),Decrease in mean arterial pressure,Rattus norvegicus [6],No significant activity
same,Decrease in mean arterial pressure,Rattus norvegicus [2],3%
CC(SC(CCc1ccccc1)C(=O)O)C(=O)NC1(C(=O)O)CCC(c2ccccc2)CC1 (stereo not drawn),IC50,[7],No significant activity
CC(C(=O)N1CCC[C@H]1C(=O)O)S(=O)(=O)C(CCc1ccccc1)C(=O)O (stereo partly drawn),IC50,[7],No significant activity
